Experimental data taken from ChEMBL document CHEMBL4041473, “Identification of novel microsomal prostaglandin E2 synthase-1 (mPGES-1) lead inhibitors from Fragment Virtual Screening” (Eur J Med Chem, 2017).
pIC50: −log10 of the molar value.

Assays:
[1] = target: T1, Prostaglandin E synthase (Homo sapiens) (UniProt O14684); test: Inhibition of mPGES-1 in microsomes isolated from IL-1beta-stimulated human A549 cells at 10 uM using PGH2 as substrate preincubated for 15 mins followed by substrate addition measured after 1 min by RP-HPLC method relative to control; format: cell-free
T1 sequence (whole entry): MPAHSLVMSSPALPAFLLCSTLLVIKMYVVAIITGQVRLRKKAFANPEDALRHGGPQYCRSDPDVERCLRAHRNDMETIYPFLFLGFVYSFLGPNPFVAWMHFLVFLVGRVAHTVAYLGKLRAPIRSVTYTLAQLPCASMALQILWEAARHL
In short: (§1)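 mPGES-1 source: microsomes of A549 cells stimulated 48 h with IL-1β (1 ng/ml), sonicated, spun 10,000×g 10 min then 174,000×g 1 h at 4 °C. Diluted in 0.1 M potassium phosphate pH 7.4 with 2.5 mM glutathione. Compound or DMSO vehicle added 15 min at 4 °C, then 20 µM PGH2 for 1 min at 4 °C. Stopped with FeCl2/citric acid plus 11β-PGE2. PGE2 measured by solid-phase extraction and RP-HPLC.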

Prostaglandin E synthase = target: T2, Prostaglandin E synthase (Homo sapiens, UniProt O14684); test: Inhibition of mPGES-1 in microsomes isolated from IL-1beta-stimulated human A549 cells using PGH2 as substrate preincubated for 15 mins followed by substrate addition measured after 1 min by RP-HPLC method; format: cell-free; in short: as §1
T2 sequence (O14684 whole entry): T1 sequence (whole entry)

SMILES	inhibition [1]	pIC50 (Prostaglandin E synthase)
O=C1c2ccc(O)cc2-c2nc3nonc3nc21	30%	–
CC(=O)O/N=C1\C=Cc2c(no[n+]2[O-])C1=O	20%	–
O=C(Oc1cccc2c1C(=O)c1nc3nonc3nc1-2)c1ccccc1	70%	5.34
O=C1c2ccccc2-c2nc3nonc3nc21	30%	–
O=C1c2cc(O)ccc2-c2nc3nonc3nc21	15%	–
O=C(Oc1ccc2c(c1)C(=O)c1nc3nonc3nc1-2)c1ccccc1	85%	5.62
O=C1c2nc3nonc3nc2-c2cccc(O)c21	5%	–
O=C(Oc1ccc2c(c1)-c1nc3nonc3nc1C2=O)c1ccccc1	70%	5.62
